{"source": "paper PMC4514009", "about": "(Journal of Radioanalytical and Nuclear Chemistry, 2010)", "tested_on": "NMDAR", "test": "Autoradiography of NMDAR in vitro by storage phosphor imaging", "format": "binding, Sprague–Dawley (SD) rat", "details": "EB 0.3 mg pretreatment of slides", "how_it_was_run": "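Sagittal brain sections from one healthy Sprague–Dawley rat (290 g) were fixed and air-dried, then shaken 30 min at room temperature in 50 mM Tris–HCl (pH 7.4) with 120 mM NaCl. EB 0.3 mg (60 μL) or saline was applied to the slides, which were preincubated 30 min at room temperature, then incubated with the radiotracer. They were washed three times for 30 min in ice-cold Tris–HCl and exposed 30 min to a phosphor screen. DLU mm−2 were read by ROI, and hippocampus/thalamus ratios were taken per section.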", "data": [{"smiles": "O=c1c2ccccc2[se]n1-c1ccccc1", "note": "[EB, Ebselen]", "values": [{"measurement": "effect on accumulation of ^99mTc-PQQ in hippocampus and cortex", "value": "can be inhibited"}]}]}
